Columns and labels:
L1210 [1] = assay: Compound were evaluated for inhibition of macromolecular synthesis in murine leukemia L1210 cells at 4 hour against DNA.; format: functional, Mus musculus; parameters: scale not given: the % may be the effect or the level left
L1210 [2] = assay: Cytotoxicity was evaluated against L1210 leukemia cell line at 500 ug/disk.; format: functional, Mus musculus
In short: (§1)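 Disk zone assay: analogue dilutions on 6.5 mm paper disks were placed on dishes with a 0.8% agar bottom layer and a 0.44% soft-agar top layer of tumor cells (≤1 × 10^5/plate) in Fishers-CMRL-1066 with 12% horse serum. Plates were incubated 6-10 days and the inhibition zone was measured by microscope; 200 zone units = 6 mm.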

L1210 [3] = assay: Compound were evaluated for inhibition of macromolecular synthesis in murine leukemia L1210 cells at 1 hour against Protein; format: functional, Mus musculus; parameters: scale not given: the % may be the effect or the level left
L1210 [4] = assay: Compounds were evaluated for inhibition of macromolecular synthesis in murine leukemia L1210 cells at 1 hour against DNA.; format: functional, Mus musculus; parameters: scale not given: the % may be the effect or the level left
[5] = Cytotoxicity was evaluated against low malignancy line at 500 ug/disk.; format: functional; in short: as §1
L1210 [6] = assay: Compound were evaluated for inhibition of macromolecular synthesis in murine leukemia L1210 cells at 4 hour against RNA.; format: functional, Mus musculus; parameters: scale not given: the % may be the effect or the level left
Homo sapiens [7] = species: Homo sapiens; assay: Cytotoxicity was evaluated against PO1 human solid tumor at 500 ug/disk.; format: functional; in short: as §1
L1210 [8] = assay: Compounds were evaluated for inhibition of macromolecular synthesis in murine leukemia L1210 cells at 1 hour against RNA.; format: functional, Mus musculus; parameters: scale not given: the % may be the effect or the level left
[9] = Cytotoxicity was evaluated against CO9 solid tumor of mouse at 500 ug/disk.; format: functional; in short: as §1
L1210 [10] = assay: Compound were evaluated for inhibition of macromolecular synthesis in murine leukemia L1210 cells at 4 hour against Protein; format: functional, Mus musculus; parameters: scale not given: the % may be the effect or the level left
L1210 [11] = assay: Inhibitory activity against murine leukemia L1210 cells; format: functional, cell-based; details: Mus musculus
Nucleic Acid [12] = assay: Compound was evaluated for inhibition of macromolecular synthesis in murine leukemia L1210 cells at 8 hour against RNA.; format: functional, cell-based; parameters: scale not given: the % may be the effect or the level left; details: Mus musculus
Mus musculus [13] = species: Mus musculus; assay: (§2) Compound was evaluated for inhibition of macromolecular synthesis in murine leukemia L1210 cells at 1 hour against Protein; format: functional; parameters: scale not given: the % may be the effect or the level left
MC-38 = assay: Cytotoxicity was evaluated against C38 solid tumor of mouse at 1000 ug/disk.; format: functional; in short: as §1
Homo sapiens [14] = species: Homo sapiens; assay: Cytotoxicity was evaluated against C116 human solid tumor at 1000 ug/disk.; format: functional; in short: as §1
Nucleic Acid [15] = assay: (§3) Compound was evaluated for inhibition of macromolecular synthesis in murine leukemia L1210 cells at 4 hour against DNA.; format: functional, cell-based; parameters: scale not given: the % may be the effect or the level left; details: Mus musculus
Nucleic Acid [16] = assay: (§4) Compound was evaluated for inhibition of macromolecular synthesis in murine leukemia L1210 cells at 4 hour against RNA.; format: functional, cell-based; parameters: scale not given: the % may be the effect or the level left; details: Mus musculus
[17] = (§5) Cytotoxicity was evaluated against low malignancy line at 1000 ug/disk.; format: functional; in short: as §1
Nucleic Acid [18] = assay: (§6) Compound was evaluated for inhibition of macromolecular synthesis in murine leukemia L1210 cells at 1 hour against DNA.; format: functional, cell-based; parameters: scale not given: the % may be the effect or the level left; details: Mus musculus
Nucleic Acid [19] = assay: (§7) Compound was evaluated for inhibition of macromolecular synthesis in murine leukemia L1210 cells at 1 hour against RNA.; format: functional, cell-based; parameters: scale not given: the % may be the effect or the level left; details: Mus musculus
Nucleic Acid [20] = assay: Compound was evaluated for inhibition of macromolecular synthesis in murine leukemia L1210 cells at 8 hour against DNA.; format: functional, cell-based; parameters: scale not given: the % may be the effect or the level left; details: Mus musculus
Mus musculus [21] = species: Mus musculus; assay: Compound was evaluated for inhibition of macromolecular synthesis in murine leukemia L1210 cells at 8 hour against Protein; format: functional; parameters: scale not given: the % may be the effect or the level left
L1210 [22] = assay: Cytotoxicity was evaluated against L1210 leukemia cell line at 1000 ug/disk.; format: functional, Mus musculus; in short: as §1
Mus musculus [23] = species: Mus musculus; assay: (§8) Compound was evaluated for inhibition of macromolecular synthesis in murine leukemia L1210 cells at 4 hour against Protein; format: functional; parameters: scale not given: the % may be the effect or the level left
Mus musculus [24] = species: Mus musculus; assay: Selectivity index which is the ratio of IC50 to EC50 of R-MuLV.; format: functional
[25] = Inhibition of incorporation of labeled precursor into macromolecules of noninfected SC-1 cells with the compound at a concentration 100 uM determined against thymidine; format: functional
In short: (§9)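 Noninfected SC-1 cells were incubated with analogue as in the cytotoxicity setup, and [3H]thymidine, [3H]uridine or [3H]leucine was added. After 4 h, wells were washed with ice-cold PBS and cells were lysed in 1% SDS, 0.01 M EDTA, 0.01 M Tris pH 7.7. Lysates were dried on glass-fiber filters, and label is expressed as percent of incorporation in untreated cells.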

[26] = Inhibition of incorporation of labeled precursor into macromolecules of noninfected SC-1 cells with the compound at a concentration 100 uM determined against uridine.; format: functional; in short: as §9
Mus musculus [27] = species: Mus musculus; assay: Concentration that reduces Rauscher murine leukemia virus titer by 50%; format: functional, organism-based
In short: (§10)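 SC-1 cells (1 × 10^4/well) were pretreated with polybrene, infected 2 h at 37 °C with F-MuLV or R-MuLV in EMEM-5 with 8 µg/mL polybrene, washed, and refed with analogue for 72 h. They were then UV-irradiated and overlaid with XC cells (2 × 10^5) for 48 h, fixed and stained with crystal violet. Multinucleated cells were counted and EC50 was taken by linear regression versus untreated cultures.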

Mus musculus [28] = species: Mus musculus; assay: Concentration that reduces Friend murine leukemia virus titer by 50%; format: functional, organism-based; in short: as §10
[29] = Selectivity index is the ratio of IC50 to EC50 of F-MuLV.; format: functional
[30] = Inhibition of incorporation of labeled precursor into macromolecules of noninfected SC-1 cells with the compound at a concentration 100 uM determined against leucine.; format: functional; in short: as §9
[31] = Inhibition of incorporation of labeled precursor into macromolecules of noninfected SC-1 cells with the compound at a concentration 300 uM determined against thymidine; format: functional
In short: (§11)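 SC-1 cells seeded in 24-well trays at 1 × 10^4 cells/mL, incubated overnight at 37 °C, then exposed to analogue for 72 h at 37 °C. Labeled thymidine (2.5 µCi), [3H-5,6]uridine or [3H-4,5]leucine was added. After 4 h, cells were washed with cold PBS, lysed in 1% SDS/0.01 M EDTA/0.01 M Tris pH 7.7, and lysates were dried on GF/B filters. Result given as % of untreated incorporation.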

[32] = Inhibition of incorporation of labeled precursor into macromolecules of noninfected SC-1 cells with the compound at a concentration 300 uM determined against uridine.; format: functional; in short: as §11
[33] = Inhibition of incorporation of labeled precursor into macromolecules of noninfected SC-1 cells with the compound at a concentration 300 uM determined against leucine.; format: functional; in short: as §11
Mus musculus [34] = species: Mus musculus; assay: Cytotoxicity was evaluated; format: functional
In short: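 SC-1 cells (1 × 10^4 cells/mL) were seeded, incubated overnight at 37 °C, refed with EMEM-10 and given diluted analogue in triplicate for 72 h at 37 °C. Cells were trypsinized and counted in a Coulter counter. The mean of three wells gave percent of control count, and IC50 was calculated by linear regression.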

L1210 [35] = assay: as §4; format: functional, Mus musculus; parameters: scale not given: the % may be the effect or the level left
Mus musculus [36] = species: Mus musculus; assay: as §5; format: functional; in short: as §1
L1210 [37] = assay: as §3; format: functional, Mus musculus; parameters: scale not given: the % may be the effect or the level left
L1210 [38] = assay: as §8; format: functional, Mus musculus; parameters: scale not given: the % may be the effect or the level left
L1210 [39] = assay: Cytotoxicity was evaluated against L1210 leukemia cell line at 250 ug/disk.; format: functional, Mus musculus; in short: as §1
L1210 [40] = assay: as §7; format: functional, Mus musculus; parameters: scale not given: the % may be the effect or the level left
L1210 [41] = assay: as §2; format: functional, Mus musculus; parameters: scale not given: the % may be the effect or the level left
Homo sapiens [42] = species: Homo sapiens; assay: Cytotoxicity was evaluated against PO1 human solid tumor at 250 ug/disk.; format: functional; in short: as §1
Homo sapiens [43] = species: Homo sapiens; assay: Cytotoxicity was evaluated against C116 human solid tumor at 250 ug/disk.; format: functional; in short: as §1
PO3 = assay: Cytotoxicity was evaluated against PO3 cell line at 250 ug/disk.; format: functional, Mus musculus; in short: as §1
[44] = Cytotoxicity was evaluated against low malignancy line at 250 ug/disk.; format: functional; in short: as §1
L1210 [45] = assay: as §6; format: functional, Mus musculus; parameters: scale not given: the % may be the effect or the level left

Nc1ccn(C/C=C\CCl)c(=O)n1
Control (L1210 [1]): 67% | Cytotoxicity (L1210 [2]): 640 | Control (L1210 [3]): 100% | Control (L1210 [4]): 80% | Cytotoxicity [5]: 450 | Control (L1210 [6]): 100% | Cytotoxicity (Homo sapiens [7]): 640 | Control (L1210 [8]): 100% | Cytotoxicity [9]: 410 | Control (L1210 [10]): 100% | IC50 (L1210 [11]): 10 µM

Oc1nccc(NCC#CCCl)n1
Control (Nucleic Acid [12]): 18% | Control (Mus musculus [13]): 85% | Cytotoxicity (MC-38): 720 | Cytotoxicity (Homo sapiens [14]): 660 | Control (Nucleic Acid [15]): 35% | Control (Nucleic Acid [16]): 60% | Cytotoxicity [17]: 600 | Control (Nucleic Acid [18]): 60% | Control (Nucleic Acid [19]): 75% | Control (Nucleic Acid [20]): 5% | Control (Mus musculus [21]): 55% | Cytotoxicity (L1210 [22]): 530 | Control (Mus musculus [23]): 70% | IC50 (L1210 [11]): 20 µM

Nc1ncnc2c1ncn2C1C(O)C(O)C(CO)C1O (stereo unspecified)
SI (Mus musculus [24]): 9.1 | Precursor inhibition [25]: 115% | Precursor inhibition [26]: 56% | EC50 (Mus musculus [27]): 25 µM | EC50 (Mus musculus [28]): 67.3 µM | SI [29]: 3.4 | Precursor inhibition [30]: 99% | Precursor inhibition [31]: 110% | Precursor inhibition [32]: 29% | Precursor inhibition [33]: 53% | IC50 (Mus musculus [34]): 281 µM

Cc1cn(C2C=CCO2)c(=O)[nH]c1=O (stereo unspecified)
Control (L1210 [35]): 50% | Cytotoxicity (MC-38): 430 | Cytotoxicity (Homo sapiens [14]): 260 | Cytotoxicity (Mus musculus [36]): 500 | Control (L1210 [37]): 10% | Cytotoxicity (L1210 [22]): 410 | Control (L1210 [38]): 90% | IC50 (L1210 [11]): 50 µM

Nc1ccn(C2C=CCO2)c(=O)n1 (stereo unspecified)
Control (L1210 [35]): 85% | Cytotoxicity (L1210 [39]): 500 | Control (L1210 [40]): 100% | Control (L1210 [41]): 100% | Control (L1210 [37]): 55% | Control (L1210 [38]): 50% | Cytotoxicity (Homo sapiens [42]): 600 | Cytotoxicity (Homo sapiens [43]): 450 | Cytotoxicity (PO3): 500 | Cytotoxicity [44]: 400 | Control (L1210 [45]): 85% | IC50 (L1210 [11]): 28 µM
